In the library only some 3.7% were active in any assay of this set; here they are far more common.
KCNQ1 act: potentiators or activators of human KCNQ1 potassium channel. CHO-K1 KCNQ1, thallium flux FluxOR fluorescence; active compounds read high. AID 2648. P51787. B-score at 10 µM. 310,000 compounds, 0.35% hits;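 active means fluorescence ratio B-score, a plate-corrected score, at least three library SD, with initial intensity B-score within 5 SD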
Target sequence (P51787 whole entry, looked up): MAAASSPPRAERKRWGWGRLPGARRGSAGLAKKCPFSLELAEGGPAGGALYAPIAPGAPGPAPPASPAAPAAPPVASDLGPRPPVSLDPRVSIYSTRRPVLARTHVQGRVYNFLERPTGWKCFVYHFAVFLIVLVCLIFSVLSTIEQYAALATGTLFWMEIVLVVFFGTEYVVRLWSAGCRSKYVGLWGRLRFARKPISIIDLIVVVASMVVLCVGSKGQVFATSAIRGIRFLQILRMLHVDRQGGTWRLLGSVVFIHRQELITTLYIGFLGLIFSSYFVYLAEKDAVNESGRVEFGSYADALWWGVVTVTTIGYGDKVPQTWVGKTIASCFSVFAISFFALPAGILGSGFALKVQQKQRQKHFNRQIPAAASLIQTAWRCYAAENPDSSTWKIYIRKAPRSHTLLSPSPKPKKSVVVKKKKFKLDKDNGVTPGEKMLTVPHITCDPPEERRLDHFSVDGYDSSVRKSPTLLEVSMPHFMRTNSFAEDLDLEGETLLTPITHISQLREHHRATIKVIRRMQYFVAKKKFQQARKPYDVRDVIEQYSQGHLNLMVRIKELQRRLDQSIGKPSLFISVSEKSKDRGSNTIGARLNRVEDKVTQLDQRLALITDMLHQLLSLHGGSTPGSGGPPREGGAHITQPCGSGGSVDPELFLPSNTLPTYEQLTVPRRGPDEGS
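assay system = KCNQ1-transfected CHO-K1 cells | medium = assay buffer with matched DMSO | probe or stimulus = depolarizing K+/Tl+ stimulus, K2SO4 and Tl2SO4 each 12.5 mM in 5x stock | dosing = single dose | incubation = dye 90 min, compound 20 min, room temperature | detection = kinetic FluxOR fluorescence, 10 s baseline plus 110 s post-stimulus | evaluation = ratio B score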
hERG rescue: hERG (human) protection from proarrhythmic block | AID 1511 | activation (rescue from dofetilide block), less the hit threshold, % at 10 µM | CHO-hERG, FluxOR thallium flux, dofetilide IC70 present | 310,000 compounds, 0.51% hits;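 active means activation above the mean of controls blocked by dofetilide plus 5 SD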;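 further: thallium influx through hERG after potassium depolarization seen as dye fluorescence rise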
KCNK3 block: human KCNK3 channel inhibition, primary screen; O14649; CHO-KCNK3 thallium flux, FluxOR fluorescence; active compounds read low; B-score at 10 µM; 340,000 compounds, 0.84% hits; AID 602410;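 active means B-score under library mean minus 4 SD, starting fluorescence ratio at most library mean plus 5 SD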;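 further: more negative B-score means stronger inhibition of thallium flux through KCNK3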
KCNK9 inh: blocks the human KCNK9 two-pore domain potassium channel. 310,000 compounds, 1.2% hits. AID 488922. HEK293 KCNK9, FluxOR thallium flux fluorescence; active compounds read low. B-score at 10 µM. Q9NPC2;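 active means ratio B-score over 3 SD below the library mean, with starting fluorescence within 5 SD of its mean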;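 further: negative B-score means less thallium flux so channel inhibition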
KCNQ1 block: human KCNQ1 channel inhibition | P51787 | CHO-K1 KCNQ1, FluxOR thallium flux fluorescence; active compounds read high | B-score at 10 µM | 310,000 compounds, 1.3% hits;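 active means compounds whose thallium flux B-score, printed positive for inhibition, exceeds three library SD while starting fluorescence stays within three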;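 further: channel opened by potassium depolarization with thallium stimulus after 20 min compound exposure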
Kir21 block: Kir2.1 (mouse) channel inhibition; 310,000 compounds, 0.85% hits; P35561; AID 1672; HEK293-Kir2.1, FluxOR thallium flux fluorescence; active compounds read low; B-score at 10 µM;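 active means fluorescence ratio B-score at or below minus 3 SD of library scores, with starting-brightness B-score within 2 SD, cut at about -4.2 in these data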;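 further: channel flux triggered by added potassium and thallium sulfate stimulus; B-score of peak minus minimum fluorescence over baseline after thallium stimulus; more negative B-score means stronger Kir2.1 block with less thallium influx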
Each line names hits and unclear results; the compound was inactive in the other large screens.

O=C(COC(=O)c1c2c(nc3ccccc13)/C(=C/c1cccc([N+](=O)[O-])c1)CCC2)NC1CCS(=O)(=O)C1 (configuration not stated)	none
CC1N(C)c2cc(NC(=O)c3cccs3)c(P(=O)(Nc3ccc([N+](=O)[O-])cc3)N3CCOCC3)cc2C1(C)C (configuration not stated)	KCNK9 inh -7.15
CCN(CC)C(=O)CN1C(=O)C2(OCC(C)(C)CO2)c2ccccc21	none (no result: KCNQ1 act, hERG rescue, KCNK9 inh, KCNQ1 block, Kir21 block)
COCc1ccc(CN2CCC(C(=O)Nc3cccc(-c4cccc(Cl)c4)c3)CC2)o1	KCNQ1 block 8
CNc1nc(C)cc(C)c1S(=O)(=O)c1ccc(C)cc1	Kir21 block -5.8
Cc1oc2c(cc(NS(=O)(=O)c3ccc(F)cc3)c3ccccc32)c1C(=O)O	none
Cc1cc(Nc2ncc(Cl)cc2Cl)n(-c2ccccc2C)n1	Kir21 block -4.81
Oc1ccc(Cl)cc1C1=NNC(c2cccs2)C1 (configuration not stated)	KCNQ1 act 20, hERG rescue 6.2
CN(C)CCCN1c2ccccc2CCc2ccc(Cl)cc21	Kir21 block -6.2
Cc1nc(N2CCCCC2)c2c(C)c(C(=O)Nc3ccccc3C(F)(F)F)sc2n1	none
Cc1ccc(NC(=O)c2cccs2)cc1	none
Fc1cccc2sc(Nc3nnc(-c4ccccc4)o3)nc12	KCNQ1 act 66, hERG rescue 51
COC(=O)c1cc(COC(=O)CNC(=O)c2ccc(Br)cc2)oc1C	none (no result: KCNQ1 act, hERG rescue, KCNK9 inh, KCNQ1 block, Kir21 block)
CCC(=O)N=c1sc2c(OC)ccc(OC)c2n1C	none
CN(C)CCOC(C1CCCCC1)C1CCCCC1	Kir21 block -4.59
CC[C@H]1c2[nH]c3ccccc3c2C[C@@H]2C(=O)N(c3ccc(F)cc3)C(=O)N21	none
O=C(CCNc1ccc(F)cc1)c1cccc([N+](=O)[O-])c1	KCNQ1 block 6
Cc1ccc(O)c(O)c1	none (no result: KCNK3 block)
CC(C)(Oc1ccc(Cl)cc1)C(=O)NNC(=O)c1ccc(Br)o1	none
COc1ccc(C(=O)COC(=O)Cn2[nH]c(=O)c3ccccc3c2=O)c(OC)c1	none
CC(=O)N1c2ccc(S(=O)(=O)NCC3CCC(C(=O)NCc4ccco4)CC3)cc2CC1C (configuration not stated)	none
O=C(NNc1c2ccccc2nc2ccccc12)c1cccc(O)c1	none
COc1ccc(Cl)cc1NC(=O)CN(C)C(=O)Cc1ccsc1	none
CC(CCc1ccccc1)NC(=O)CNc1cccc([N+](=O)[O-])c1 (configuration not stated)	Kir21 block -4.7
CN(C)S(=O)(=O)c1cccc(NC(=O)c2ccc(COc3ccccc3)cc2)c1	none
COc1ccc(C(=O)NC(CC(=O)O)c2cc([N+](=O)[O-])ccc2Cl)cc1 (configuration not stated)	none
CCCCOc1ccccc1NC(=O)Cn1c(-c2nonc2N)nc2ccccc21	KCNK3 block -8.8
N#C/C(=C\c1ccc(N2CCOCC2)o1)C(=O)NC1CCCCC1	KCNQ1 block 9
CCOC(=O)C1=C(Cc2ccc(Cl)cc2)C(=O)c2ccccc2C1=O	KCNQ1 block 10
CN(C)/C=C1/Sc2ccccc2C1=O	none
COc1cc([N+](=O)[O-])ccc1NC(=S)Nc1cc(C(=O)OC(C)C)cc(C(=O)OC(C)C)c1	KCNQ1 block 6
COc1ccc(/C=C(/C(=O)Nc2ccccc2C(=O)NC(C)C)c2ccccc2)cc1	KCNQ1 block 6
O=C(Nc1ccccc1)c1cccc(=O)o1	none
Cc1ccccc1Cn1c(O)c(N=NC(=S)Nc2ccccc2F)c2ccccc21	hERG rescue 36
C=CCn1c(SCc2cccc3ccccc23)nnc1-c1cccnc1	Kir21 block -6.4
CCOC(=O)C1CCCN(C(=O)c2ccc(-c3ccc([N+](=O)[O-])cc3)o2)C1 (configuration not stated)	none
CCOC(=O)c1sc(=S)n(C)c1NC(=O)c1ccc(C(C)(C)C)cc1	KCNQ1 block 11
COc1ccc2oc(C(=O)N3CCN(c4ncccn4)CC3)c(C)c2c1	none
CCN(CC)c1ccc(CNc2nc3ccccc3n2CCN2CCCCC2)cc1	KCNQ1 block 7
CC1CCN(C(=O)c2cc(Cl)ccc2NC(=O)c2ccco2)CC1	none
Cc1cccc(NCc2nc(SCC(=O)Nc3ccccc3Br)n[nH]2)c1	Kir21 block -5
Cc1cccc(NC(=O)CSCc2c(C)noc2C)c1C	none
C/C(=N\NC(N)=S)C1C2C3CC4C5CC(C42)C1C53 (configuration not stated)	Kir21 block -6.03
O=C(COC(=O)Cc1c[nH]c2ccccc12)NC1CCCCC1	Kir21 block -7.05
Cc1ccc(OCC(=O)NC(=S)Nc2ccc(Br)cn2)cc1	KCNQ1 act 9, hERG rescue 12
COc1ccc(C(=O)N[C@H](C(=O)OCn2nnc3ccccc3c2=O)C(C)C)cc1	none (no result: KCNQ1 act, hERG rescue, KCNK9 inh, KCNQ1 block, Kir21 block)
CC(Sc1nnc(N)s1)C(=O)Nc1ccc2c(c1)OCCO2 (configuration not stated)	none
Oc1c(Br)cc(Cl)cc1C=Nc1ccccc1Br	KCNQ1 act 8, hERG rescue 10.7
CCOC(=O)C1CCCN(C(=O)C2CCN(S(=O)(=O)c3ccc4ccccc4c3)CC2)C1 (configuration not stated)	KCNQ1 act 10
O=C(NC(=S)Nc1ccccc1N1CCOCC1)c1sc2ccccc2c1Cl	KCNQ1 act 13
CCc1ccc(/C=N/NC(=O)c2cc(-c3ccccc3OC)nc3ccccc23)s1	KCNQ1 block 6
CCOc1ccc(S(=O)(=O)NCCC(=O)NC2CCC(C)CC2)cc1 (configuration not stated)	none (no result: KCNQ1 act, hERG rescue, KCNK9 inh, KCNQ1 block, Kir21 block)
CCCc1nc2c(s1)CCc1onc(-c3cccc([N+](=O)[O-])c3)c1-2	none
Cc1ccc(-c2nn(-c3cc(N4CCNCC4)ccc3[N+](=O)[O-])c(=O)c3ccccc23)cc1	Kir21 block -4.2
Cc1cc(C(=O)NCC(=O)OCC(=O)NCC2CCCO2)ccc1[N+](=O)[O-] (configuration not stated)	none (no result: KCNQ1 act, hERG rescue, KCNK9 inh, KCNQ1 block, Kir21 block)
O=C(c1ccccc1)N1N=C(c2cccs2)CC1c1ccccc1O (configuration not stated)	none
CCCCn1nnc(NC(=S)NC(=O)c2ccc(-c3cccc(Cl)c3Cl)o2)n1	hERG rescue 7.4
